Published values collected from several papers.
Lines come from different studies, so protocols differ.
Target: Serine/threonine-protein kinase PAK 6 (PAK6, Homo sapiens, UniProt Q9NQU5)

Structure (SMILES) | effect on | mode | method | concentration | measurement | result
CC(C)(O)[C@H]1CC[C@H](Nc2ccc3ncc(-c4cccc(C(F)(F)F)c4)n3n2)CC1 | enzyme activity | inhibitor |  | 1 µM | remaining activity | 101%
O=C(Nc1cnn(-c2csc(C(=O)NC3COC3)c2)c1)Nc1c(F)cccc1Cl | enzyme activity | inhibitor |  | 5 µM | remaining activity | 92.9%
CC(C)(C)C(=O)c1sc(NC2CCCCC2)nc1N | enzyme activity | inhibitor |  | 10 µM | remaining activity | 98%
COc1cc2ncnc(Nc3ccc(Oc4ccccc4)cc3C)c2cc1OC | enzyme activity | inhibitor |  | 1 µM | inhibition | 3%
O=C1CCc2cc(Nc3cc(OC4CCOCC4)c([N+](=O)[O-])cc3Cl)ccc2N1 | cell-free assay |  | competition with immobilised ligand | 1 µM | remaining binding | 86%
O=C(Nc1cnn(-c2csc(C(=O)NC3COC3)c2)c1)Nc1ccccc1Cl | enzyme activity | inhibitor |  | 5 µM | remaining activity | 131%
O=C1NC(=O)c2cc(Nc3ccc(F)cc3)c(Nc3ccc(F)cc3)cc21 | cell-free assay |  |  | 0.5 µM | remaining signal | 106%
O=C(O)[C@@H]1[C@@H](Cn2nnc3ccccc3c2=O)CC[C@H]1C(=O)c1ccc(OCCC2CCOCC2)cc1 | cell-free assay |  | competition with immobilised ligand | 1 µM | remaining binding | 99%
CC(C)(C)c1nc(-c2cccc(NS(=O)(=O)c3c(F)cccc3F)c2F)c(-c2ccnc(N)n2)s1 | enzyme activity | inhibitor | radiometric | 1 µM | remaining activity | 79%
N#CCCc1ccc2c(c1)-c1[nH]c3ccc([N+](=O)[O-])cc3c1CC(=O)N2 | cell-free assay |  |  | 0.5 µM | remaining signal | 104%
Cn1c(=O)n(-c2ccc(C(C)(C)C#N)cc2)c2c3cc(-c4cnc5ccccc5c4)ccc3ncc21 | enzyme activity | inhibitor |  | 10 µM | remaining activity | 105%
CCCOc1ccc([C@@H]2[C@@H](C(=O)O)[C@H](c3ccc4c(c3)OCO4)CN2CC(=O)Nc2c(CC)cccc2CC)cc1 | cell-free assay |  | competition with immobilised ligand | 1 µM | remaining binding | 83%
CCN(CC)CCNC(=O)c1c(C)[nH]c(/C=C2\C(=O)Nc3ccc(F)cc32)c1C | enzyme activity | inhibitor |  | 10 µM | inhibition | 29%
Nc1nc(NC2CCCCC2)sc1C(=O)c1ccccc1 | enzyme activity | inhibitor |  | 10 µM | remaining activity | 93%
CCS(=O)(=O)c1cc2cc(C[C@@](O)(CC(C)(C)c3ccc(F)cc3C(N)=O)C(F)(F)F)[nH]c2cn1 | cell-free assay |  | competition with immobilised ligand | 1 µM | remaining binding | 77%
Cc1ccc(C(=O)Nc2ccc(CN3CCN(C)CC3)c(C(F)(F)F)c2)cc1C#Cc1cnc2cccnn12 | enzyme activity | inhibitor |  | 23.5 nM | remaining activity | 84%
CCN(CC)c1ccc(C2=NNC(=O)CC2C)cc1[N+](=O)[O-] (centres unmarked) | enzyme activity | inhibitor |  | 10 µM | remaining activity | 126%
CNC(=O)c1ccc(Nc2ncc(C(F)(F)F)c(NCc3nccnc3N(C)S(C)(=O)=O)n2)cc1 | cell-free assay |  | competition with immobilised ligand | 0.1 µM | remaining binding | 100%
CNC(=O)c1cc(Oc2ccc(NC(=O)Nc3ccc(Cl)c(C(F)(F)F)c3)cc2)ccn1 | enzyme activity | inhibitor |  | 0.3 µM | inhibition | -33%
N[C@H]1CCN(c2nccc(-c3cnn4ncccc34)n2)C1 | binding |  |  | 1 µM | remaining binding | 87%
CO[C@H]1CC[C@H](CNc2ccc(S(=O)(=O)NC(=O)c3ccc(N4CCN(CC5=C(c6ccc(Cl)cc6)CC(C)(C)CC5)CC4)cc3Oc3cnc4[nH]ccc4c3)cc2[N+](=O)[O-])CC1 | cell-free assay |  | competition with immobilised ligand | 1 µM | remaining binding | 75%
Cc1ccc(C(=O)NCc2ccsc2)cc1C#Cc1cn(C(C)C)c2ncnc(N)c12 | enzyme activity | inhibitor |  | 1 µM | activity vs control | 108%
COc1cc(Nc2cnc(C#N)c(O[C@H](C)CN(C)C)n2)ncc1-c1cnn(C)c1 | enzyme activity | inhibitor | radiometric | 10 µM | remaining activity | 43%
Cc1ccc(NC(=O)c2ccc(CN3CCN(C)CC3)cc2)cc1Nc1nc(-c2cccnc2)cs1 | cell-free assay |  |  | 0.5 µM | remaining signal | 101%
O=C(NCc1ncc(C(F)(F)F)cc1Cl)c1ccc2c(c1)C1(CCS(=O)(=O)CC1)[C@@H](C1CC1)N2S(=O)(=O)c1ccc(F)cc1 | cell-free assay |  | competition with immobilised ligand | 1 µM | remaining binding | 100%
CCCOc1ccc(OC)c(F)c1C(=O)c1ccc(C(=O)N[C@@H]2CNC[C@H]2NC(=O)c2ccc3[nH]ncc3c2)cc1 | enzyme activity | inhibitor |  | 10 µM | remaining activity | 68%
Cc1cnc(NC2CCOCC2)nc1-n1cnc(C(=O)NC(CN)c2cc(F)cc(Cl)c2)c1 (centres unmarked) | enzyme activity | inhibitor | radiometric | 1 µM | remaining activity | 70%
CS(=O)(=O)NCC[C@H](NC(=O)c1cncc2c1cnn2-c1ccc(F)cc1)c1ccnc(S(C)(=O)=O)c1 | cell-free assay |  | competition with immobilised ligand | 1 µM | remaining binding | 100%
FC(F)(F)Oc1cccc(-c2cnc3ccc(-c4ccncc4)nn23)c1 | enzyme activity | inhibitor | radiometric | 1 µM | activity vs control | 97%
